PubChem BioAssay AID1216 (Sanford-Burnham Center for Chemical Genomics, 2008)
The campaign covered roughly 190,000 compounds. About 660 (0.35%) were called active.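 The calls were made as follows: active = activation factor of 2 or more at 20 µM; inactive = the rest.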 The entries come from a sample that favours actives as a whole.

Each compound was assayed against Mannose-6-phosphate isomerase (Homo sapiens) (UniProt P34949) (assay: MPI activation at elevated mannose 6-phosphate – biochemical, fluorescence intensity, near-saturating mannose 6-phosphate, primary screen (AID 1216)). Conditions: coupled PMI enzyme assay, resazurin fluorescence, 20 min; at 20 µM; active compounds read high.
Mannose-6-phosphate isomerase (Homo sapiens), sequence (P34949 whole entry, looked up): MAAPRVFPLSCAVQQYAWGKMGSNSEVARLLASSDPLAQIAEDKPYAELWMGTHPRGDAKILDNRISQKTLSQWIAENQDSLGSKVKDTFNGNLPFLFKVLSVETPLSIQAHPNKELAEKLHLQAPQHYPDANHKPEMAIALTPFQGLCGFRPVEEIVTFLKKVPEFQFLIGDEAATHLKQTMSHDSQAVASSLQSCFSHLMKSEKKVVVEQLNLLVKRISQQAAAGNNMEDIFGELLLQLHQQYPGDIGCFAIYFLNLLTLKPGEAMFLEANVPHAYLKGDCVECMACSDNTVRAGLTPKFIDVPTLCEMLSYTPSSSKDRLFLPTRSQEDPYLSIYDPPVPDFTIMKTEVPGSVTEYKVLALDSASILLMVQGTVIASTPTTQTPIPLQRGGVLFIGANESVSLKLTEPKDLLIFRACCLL
How it was run: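 Material: human phosphomannose isomerase with PGI, G6PDH, diaphorase coupling enzymes. Quantity: 15 ng/mL PMI. Medium: HEPES pH 7.4 buffer with MgCl2 and Tween-20. Reagent: Near-saturating mannose-6-phosphate, 1.0 mM. Compound: 20 µM single dose. Times: enzyme reaction with compound 20 min at room temperature. Detection: resorufin fluorescence at Ex 544/Em 590 nm.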

**Q.** Which activation factor does the source give for O=C(CSC1c2ccccc2-c2ccccc21)N/N=C/c1ccccc1 here?
**A.** The activation factor was 0.9 (inactive).

**Q.** Which activation factor does the source give for O=C1N=c2ccccc2=C/C1=C\c1c(O)[nH]c(=S)[nH]c1=O here?
**A.** Its activation factor is 2.1 (active).

**Q.** Which activation factor does the source give for COc1ccccc1N=Nc1c(O)[nH]c(=S)[nH]c1=O here?
**A.** Its activation factor is 0.9 (inactive).

**Q.** How did the activation factor turn out when Cc1ccc2c(c1)=C/C(=C\c1c(O)[nH]c(=O)[nH]c1=O)C(=O)N=2 was run?
**A.** Its activation factor is 0.5 (inactive).

**Q.** For Cc1cccc(OP(=O)(Oc2cccc(C)c2)OC(c2ccccc2)C(F)(F)F)c1 (stereo not given), which activation factor is on record?
**A.** The activation factor was 0.9 (inactive).
